For 31 compounds, IC50 results are on record in ChEMBL document CHEMBL1142995, “Probing the pharmacophore of ginkgolides as glycine receptor antagonists” (J Med Chem, 2007).

The structures appear in SMILES notation. Where only a bound is given, the exact number is not on record here.

Assay type in all cases: cell-based
The target in test [1] is T1, Glycine receptor subunit alpha-1 (Homo sapiens, UniProt P23415).
T1 sequence (P23415 whole entry): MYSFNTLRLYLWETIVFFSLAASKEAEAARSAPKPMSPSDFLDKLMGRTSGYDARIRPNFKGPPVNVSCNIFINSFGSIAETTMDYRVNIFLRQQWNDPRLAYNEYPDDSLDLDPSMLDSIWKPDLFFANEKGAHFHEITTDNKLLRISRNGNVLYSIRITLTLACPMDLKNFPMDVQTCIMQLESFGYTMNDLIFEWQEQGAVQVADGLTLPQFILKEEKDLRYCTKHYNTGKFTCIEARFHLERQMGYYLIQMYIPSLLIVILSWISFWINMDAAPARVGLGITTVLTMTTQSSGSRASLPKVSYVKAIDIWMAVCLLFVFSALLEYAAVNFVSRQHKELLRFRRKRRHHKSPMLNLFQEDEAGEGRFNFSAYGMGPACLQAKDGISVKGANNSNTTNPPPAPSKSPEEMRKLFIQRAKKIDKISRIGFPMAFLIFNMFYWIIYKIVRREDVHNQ
The experiment in a line: Activity at human alpha-1GlyR expressed in HEK293 cells by FMP assay. In short, it runs like this:
(§1)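 Stable HEK293 lines (α1: G418; α1β: G418 + hygromycin B; α2: hygromycin B) plated on poly-D-lysine 16-24 h. Loaded with FMP dye in HBSS/20 mM HEPES pH 7.4, antagonist present, 30 min at 37 °C. Fluorescence ex 530/em 560 nm read up to 1 min after glycine: 200 µM (α1, α1β) or 500 µM (α2). Duplicates, ≥3 experiments; IC50 from maximal responses.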

Test [2] concerns the target T1, Glycine receptor subunit alpha-1. The experiment in a line: Activity at human alpha-1-beta-GlyR expressed in HEK293 cells by FMP assay. The method, boiled down:
as §1

The target of test [3] is T2, Glycine receptor subunit alpha-2 (Homo sapiens, UniProt P23416).
T2 sequence (P23416 whole entry): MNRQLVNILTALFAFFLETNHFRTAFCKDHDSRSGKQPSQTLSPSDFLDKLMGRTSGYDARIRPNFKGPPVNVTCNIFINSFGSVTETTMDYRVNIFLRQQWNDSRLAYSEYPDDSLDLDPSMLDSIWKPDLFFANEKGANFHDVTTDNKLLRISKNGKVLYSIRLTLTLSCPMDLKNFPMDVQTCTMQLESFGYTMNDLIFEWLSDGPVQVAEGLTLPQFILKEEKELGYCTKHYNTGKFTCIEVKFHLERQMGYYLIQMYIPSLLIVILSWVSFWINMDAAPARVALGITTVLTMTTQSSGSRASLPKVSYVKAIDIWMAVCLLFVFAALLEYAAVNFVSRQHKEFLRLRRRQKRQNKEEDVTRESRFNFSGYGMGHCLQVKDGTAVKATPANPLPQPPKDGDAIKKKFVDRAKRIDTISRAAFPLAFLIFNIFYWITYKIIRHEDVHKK
Nature of the test: Activity at human alpha-2GlyR expressed in HEK293 cells by FMP assay. The method, boiled down:
as §1

Test [4] has as its target T1, Glycine receptor subunit alpha-1. Nature of the test: Activity at human alpha-1GlyR expressed in HEK293 cells assessed as inhibition of 300 uM glycine-induced current by whole-cell patch clamp experiment. On the technique in general: In patch-clamp work, channel activity is measured electrically.

As a reminder, the IC50 is the concentration needed to halve the response being measured.

Turning to `COC(=O)/C(C)=C1\CC[C@@]23C4C[C@@H](C(C)(C)C)C25C(OC(=O)[C@@H]5O)O[C@]13C(=O)O4` (stereo not given in full), the half-maximal inhibitory concentration (IC50) in test [1], in test [2] and in test [3] was greater than 100 µM each time.

Consider `C[C@@H]1C(=O)O[C@H]2[C@H](O)[C@]34[C@@H]5C(=O)O[C@@]3(O[C@@H]3OC(=O)[C@H](O)[C@@]34[C@H](C(C)(C)C)[C@@H]5Cl)[C@@]12O`, for which the 50% inhibitory concentration (IC50) in test [1] is 7.6 µM; in test [2], 3.2 µM; in test [3], 13 µM.

Take `C[C@@H]1C(=O)O[C@H]2C[C@@]34C5C[C@@H](C(C)(C)C)C3C(=O)O[C@]4(C(=O)O5)[C@]21O` (stereo not given in full): the concentration for half-maximal inhibition (IC50) in test [1], in test [2] and in test [3] was greater than 100 µM each time.

`CO[C@H]1C(=O)O[C@H]2O[C@@]34OC(=O)[C@@H]5[C@H](O)[C@@H](C(C)(C)C)[C@@]21[C@@]53[C@@H](O)[C@@H]1OC(=O)[C@@H](C)[C@@]14O`: the values for the IC50 in test [1], in test [2] and in test [3] were 9.8 µM, 5.2 µM and 7.8 µM, respectively.

`COC1C[C@]23C4C[C@@H](C(C)(C)C)C25C(OC(=O)[C@@H]5OC(C)=O)O[C@@]3(C(=O)O1)C(=O)O4` (stereo not given in full): the IC50 in test [1], in test [2] and in test [3] was greater than 100 µM each time.

On to `CN[C@@H]1C2OC(=O)[C@]34OC5OC(=O)[C@H](O)C5([C@@H]1C(C)(C)C)[C@@]23[C@@H](O)[C@@H]1OC(=O)[C@@H](C)[C@@]14O` (stereo not given in full), for which the IC50 in test [1], in test [2] and in test [3] was greater than 100 µM throughout.

With `COC1C[C@@]23C4C[C@@H](C(C)(C)C)C25C(OC(=O)[C@@H]5OC)O[C@@]3(C(=O)O1)C(=O)O4` (stereo not given in full), the IC50 in test [1], in test [2] and in test [3] was greater than 100 µM in each case.

As for `C[C@@H]1C(=O)O[C@H]2[C@H](O)[C@]34C5OC(=O)[C@@]3(OC3OC(=O)[C@H](O)C34[C@H](C(C)(C)C)C5=O)[C@@]12O` (stereo not given in full), the IC50 in test [1], in test [2] and in test [3] was greater than 100 µM each time.

On to `COC(=O)[C@H](OC)C12C(OC)O[C@@]34C(=O)OC(C[C@H]1C(C)(C)C)[C@]23C[C@@H]1OC(=O)[C@@H](C)[C@@]14O` (stereo not given in full), for which the half-inhibitory concentration (IC50) in test [1], in test [2] and in test [3] was greater than 100 µM throughout.

As for `C[C@@H]1CO[C@H]2C[C@@]34C5C[C@@H](C(C)(C)C)C36C(OC[C@@H]6O)O[C@]4(CO5)[C@@]12O` (stereo not given in full), the IC50 in test [1], in test [2] and in test [3] was greater than 100 µM in each case.

With `C[C@@H]1CO[C@H]2C[C@@]34C5C[C@@H](C(C)(C)C)C36C(OC[C@@H]6O)O[C@]4(C(=O)O5)[C@@]12O` (stereo not given in full), the concentration for half-maximal inhibition (IC50) in test [1], in test [2] and in test [3] was greater than 100 µM in each case.

On to `COC(=O)C(C)[C@H]1CC[C@@]23C4C[C@@H](C(C)(C)C)C25C(OC(=O)[C@@H]5O)O[C@]13C(=O)O4` (stereo not given in full), for which the half-maximal inhibitory concentration (IC50) in test [1], in test [2] and in test [3] was greater than 100 µM in each case.

Turning to `CC(C)(C)[C@@H]1CC2OC(=O)C34OC5OC(=O)[C@H](O)C51[C@@]23CC1OC(=O)[C@](C)(O)[C@@]14O` (stereo not given in full), the half-inhibitory concentration (IC50) in test [1], in test [2] and in test [3] was greater than 100 µM throughout.

As for `CC(=O)O[C@@H]1C2OC(=O)[C@]34OC5OC(=O)[C@H](O)C5([C@@H]1C(C)(C)C)[C@@]23[C@@H](O)[C@@H]1OC(=O)[C@@H](C)[C@@]14O` (stereo not given in full), the concentration for half-maximal inhibition (IC50) in test [1], in test [2] and in test [3] was greater than 100 µM throughout.

As for `CCN[C@@H]1C2OC(=O)[C@]34OC5OC(=O)[C@H](O)C5([C@@H]1C(C)(C)C)[C@@]23[C@@H](O)[C@@H]1OC(=O)[C@@H](C)[C@@]14O` (stereo not given in full), the IC50 in test [1], in test [2] and in test [3] was greater than 100 µM each time.

As for `C[C@@H]1C(=O)O[C@H]2C[C@]34C5OC(=O)[C@]3(OC(O)C4[C@H](C(C)(C)C)[C@H]5O)[C@]21O` (stereo not given in full), the half-maximal inhibitory concentration (IC50) in test [1], in test [2] and in test [3] was greater than 100 µM in each case.

On to `C[C@@H]1C(=O)O[C@H]2[C@H](O)[C@]34C5OC(=O)[C@@]3(OC3OC(=O)[C@H](O)C34[C@H](C(C)(C)C)[C@@H]5O)[C@@]12O` (stereo not given in full), for which the 50% inhibitory concentration (IC50) in test [1], in test [2] and in test [3] was greater than 100 µM each time.

Regarding `C[C@@H]1C(=O)O[C@H]2[C@H](O)[C@]34[C@@H]5C(=O)O[C@@]3(O[C@@H]3OC(=O)[C@H](O)[C@@]34[C@H](C(C)(C)C)[C@@H]5N=[N+]=[N-])[C@@]12O`, the concentration for half-maximal inhibition (IC50) was determined as 17 µM in test [1], 7.4 µM in test [2] and 29 µM in test [3].

Turning to `C[C@@H]1C(=O)O[C@H]2C[C@@]34C5C[C@@H](C(C)(C)C)C36C(=O)C(=O)OC6O[C@]4(C(=O)O5)[C@]21O` (stereo not given in full), the IC50 in test [1], in test [2] and in test [3] was greater than 100 µM in each case.

Turning to `C[C@@H]1CO[C@@H]2C[C@@]34C5C[C@@H](C(C)(C)C)C36C(OC(=O)[C@@H]6O)O[C@]4(C(=O)O5)[C@@]12O` (stereo not given in full), the IC50 in test [1], in test [2] and in test [3] was greater than 100 µM each time.

`C[C@@H]1C(=O)O[C@H]2[C@H](O)[C@@]34C5OC(=O)[C@@]3(OC3OC(=O)[C@H](O)C34[C@H](C(C)(C)C)[C@H]5OS(=O)(=O)C(F)(F)F)[C@@]12O` (stereo not given in full): the concentration for half-maximal inhibition (IC50) in test [1], in test [2] and in test [3] was greater than 100 µM each time.

As to `C[C@@H]1C(=O)O[C@H]2[C@H](O)[C@]34C5OC(=O)[C@@]3(OC3OC(=O)[C@H](O)C34[C@H](C(C)(C)C)[C@@H]5OC(=O)Cc3ccccc3)[C@@]12O` (stereo not given in full), the IC50 in test [1], in test [2] and in test [3] was greater than 100 µM in each case.

For `C[C@@H]1C(=O)OC2[C@@H]3OCO[C@H]4C(=O)OC5OC6(C(=O)OC7C[C@@H](C(C)(C)C)C54[C@]736)[C@]21O` (stereo not given in full), the IC50 in test [1] was 12 µM; in test [2], 8.9 µM; in test [3] it was 12 µM.

For `CC(=O)O[C@H]1C(=O)OC2O[C@@]34C(=O)OC5C[C@@H](C(C)(C)C)C21[C@@]53C[C@@H]1OC(=O)[C@H](C)[C@@H]14` (stereo not given in full), the half-maximal inhibitory concentration (IC50) in test [1], in test [2] and in test [3] was greater than 100 µM throughout.

For the compound `CC1=C2C(=C[C@]34C5OC(=O)[C@@]23OC2OC(=O)[C@H](O)C24[C@H](C(C)(C)C)[C@H]5O)OC1=O` (stereo not given in full), the IC50 in test [1], in test [2] and in test [3] was greater than 100 µM in each case.

Turning to `C[C@@H]1C(=O)O[C@H]2[C@H](O)[C@]34[C@@H]5C(=O)O[C@@]3(O[C@@H]3OC(=O)[C@H](O)[C@@]34[C@H](C(C)(C)C)[C@@H]5F)[C@@]12O`, the concentration for half-maximal inhibition (IC50) stood at 7.3 µM in test [1], 3.2 µM in test [2] and 4.6 µM in test [3].

Take `CC1=C2[C@H](C[C@]34[C@H]5C[C@@H](C(C)(C)C)[C@]36[C@@H](OC(=O)[C@@H]6O)O[C@]24OC5=O)OC1=O` [3,14-DIDEHYDROGINKGOLIDE A]: the values for the IC50 in test [1], in test [2] and in test [3] were 6.2 µM, 3.1 µM and 9.5 µM, respectively.

As to `CC(=O)O[C@H]1C(=O)OC2O[C@@]34C(=O)OC5C[C@@H](C(C)(C)C)C21[C@@]53C[C@@H]1OC(=O)[C@@H](C)[C@@]14O` (stereo not given in full) [10-ACETOXY-GINKGOLIDE B], the half-inhibitory concentration (IC50) in test [1], in test [2] and in test [3] was greater than 100 µM in each case.

With `COCO[C@H]1C(=O)O[C@H]2O[C@@]34OC(=O)[C@@H]5C[C@@H](C(C)(C)C)[C@@]21[C@]53C[C@@H]1OC(=O)[C@@H](C)[C@@]14O` [10-METHOXYMETHYLOXY-GINKGOLIDE A], the IC50 in test [1], in test [2] and in test [3] was greater than 100 µM each time.

Consider `C[C@@H]1C(=O)O[C@H]2C[C@@]34[C@H]5C[C@@H](C(C)(C)C)[C@]36[C@@H](OC(=O)[C@@H]6O)O[C@@]4(C(=O)O5)[C@]21O` [GINKGOLIDE A], for which the IC50 was determined as 1.9 µM in test [1], 0.69 µM in test [2], 2.1 µM in test [3] and 3.8 µM in test [4].

With `C[C@@H]1C(=O)O[C@H]2C[C@@]34O[C@@H]5OC(=O)[C@H](O)[C@@]56[C@H](C(C)(C)C)[C@H](O)C(OC3=O)[C@]64[C@]21O` (stereo not given in full) [GINKGOLIDE J], the half-inhibitory concentration (IC50) was 7.1 µM in test [1], 4.2 µM in test [2], 12 µM in test [3] and 6.4 µM in test [4].
